Most compounds without a hit are left out; they make up all but 2.6% or so of the library.
ASAP1 GAP inh = blocks human ASAP1-stimulated Arf1 GTP hydrolysis | inhibition, % at 16.5 µM | AID 624377 | GDP FP detection | Q9ULH1 | 360,000 compounds, 0.19% hits; in the data active means inhibition above about 25%;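 further: 0% = vehicle with enzyme and substrate and 100% = no enzyme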
Target sequence (Q9ULH1 325-724 limits assumed): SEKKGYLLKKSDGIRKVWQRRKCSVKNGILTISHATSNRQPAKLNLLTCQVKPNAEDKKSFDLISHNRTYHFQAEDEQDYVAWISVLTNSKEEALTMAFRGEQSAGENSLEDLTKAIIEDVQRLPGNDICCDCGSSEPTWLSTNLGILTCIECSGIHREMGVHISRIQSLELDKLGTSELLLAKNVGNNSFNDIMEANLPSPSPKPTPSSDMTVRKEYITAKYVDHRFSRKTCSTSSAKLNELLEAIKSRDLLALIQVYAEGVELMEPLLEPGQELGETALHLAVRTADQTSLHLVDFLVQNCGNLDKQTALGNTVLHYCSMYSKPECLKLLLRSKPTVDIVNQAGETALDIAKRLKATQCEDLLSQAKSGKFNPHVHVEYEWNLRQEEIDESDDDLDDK
ARFGAP1 inh = rat ARFGAP1 inhibition. Arfgap1-stimulated ARF1 GTP hydrolysis, GDP FP detection. inhibition, % at 16.5 µM. 360,000 compounds, 0.26% hits;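 active means inhibition above a per-plate limit, mean inhibition of low control wells plus 3 SD, cut at about 25% in these data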;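 further: 0% = DMSO wells with enzyme and 100% = wells lacking Arfgap1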
Target sequence (Q62848 1-136 limits assumed): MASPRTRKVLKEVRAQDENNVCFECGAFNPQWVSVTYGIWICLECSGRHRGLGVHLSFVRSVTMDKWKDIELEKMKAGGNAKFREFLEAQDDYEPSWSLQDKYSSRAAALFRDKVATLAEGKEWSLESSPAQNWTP
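Material: rat Arfgap1 catalytic domain, aa 1-136; also added: human ARF1(Δ1-17)-GTP substrate; compound dosing: one concentration, 16.5 µM, DMSO 1.26%; incubation: GTP hydrolysis reaction 2 h at 25 °C; measured by: Tracer-displacement fluorescence polarization with EDTA stop, 620/688 nm; evaluation: % inhibition from polarization; repeats: one replicate per compound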
Calb FLC = C. albicans growth modulation with fluconazole. AID 1979. C. albicans CaCi-2 + fluconazole, Alamar Blue growth, 48 h. 300,000 compounds, 0.57% hits. growth inhibition, % (no concentration beside the values);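 active means growth inhibition above about 58% in most replicates, limit read from the data, passing the limit was not always enough; inconclusive means exactly half the replicates above a set limit; inactive means most replicates below a set limit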;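 further: all wells also contain fluconazole at 8 µg/ml as a sub-toxic cotreatment; 0% = median of DMSO wells and 100% = median of geldanamycin control wells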
PHOSPHO1 block = inhibitors of human PHOSPHO1 phosphatase; recombinant PHOSPHO1, absorbance phosphatase assay; inhibition, % at 13.3 µM; 290,000 compounds, 1.1% hits; in the data active means inhibition above about 60%
IMP-1 inh = blocks Pseudomonas aeruginosa IMP-1 metallo-beta-lactamase; purified IMP-1, nitrocefin hydrolysis, epi-absorbance fluorescence; inhibition, % at 5.6 µM; 290,000 compounds, 0.45% hits; AID 1556;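 active means inhibition above the mean plus 3 SD of all compounds in the same screening run, cut at about 4.5% in these data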;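 further: 0% = IMP-1 with DMSO and 100% = DMSO wells lacking enzyme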
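Test system: recombinant IMP-1 enzyme, purified / Medium: HEPES buffer pH 7.1 with ZnSO4 and Brij 35 / Doses: single dose, 5.6 µM / Times: 25 °C, 15 min preincubation, 25 min reaction / Detection: Epi-absorbance via hydrolysed-nitrocefin quenching of white-plate fluorescence, 480/530 nm, EDTA stop / Evaluation: percent inhibition from optical density relative to buffer-blank wells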
VIM-2 inh = blocks Pseudomonas aeruginosa VIM-2 metallo-beta-lactamase; purified VIM-2, nitrocefin hydrolysis, epi-absorbance fluorescence; inhibition, % at 5.6 µM; 290,000 compounds, 0.89% hits; AID 1527;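 active means inhibition above the mean of all tested compounds plus 3 SD, cutoff set per screening run, cut at about 7.5% in these data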;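 further: red hydrolysis product quenches plate fluorescence so inhibitors raise well fluorescence; 0% = enzyme with DMSO and 100% = DMSO without enzyme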
Active calls of the source: *; ? = inconclusive; nt = no result given.

SMILES	ASAP1 GAP inh	ARFGAP1 inh	Calb FLC	PHOSPHO1 block	IMP-1 inh	VIM-2 inh
C[C@H](CO)N1C[C@H](C)[C@H](CN(C)C(=O)C2CCCCC2)OCc2cnnn2CCCC1=O	5.7	3.6	nt	nt	nt	nt
COc1cccc(C(CC2=CCCCC2)NC(=O)C(F)(F)F)c1 (stereo unspecified)	-0.1	-9.7	nt	nt	nt	nt
CC(CCc1ccccc1)NC(=O)CN1CCN(c2ccc(O)cc2)CC1 (stereo unspecified)	1.5	-4.2	94.9*	27.7	0.7	1.6
NS(=O)(=O)c1ccc(NC(=O)COC(=O)CSc2n[nH]c(-c3ccccc3)n2)cc1	-5.9	-8.1	4.8	71.4*	-2.7	-2.0
COc1ccc(C(=O)NC(=S)NNC(=O)c2ccc3ccccc3n2)cc1	5.3	2.9	108.1*	-113.3	-4.1	-5.3
CCOC(=O)c1sc(-c2ccc(C(F)(F)F)cc2)nc1O	3.9	-15.0	6.4	10.5	4.9*	-1.1
C[C@H]1CN([C@@H](C)CO)C(=O)CCCn2nncc2CO[C@@H]1CN(C)S(=O)(=O)c1cccs1	-12.2	4.7	nt	nt	nt	nt
CCC(C)[C@@H](N)C(=O)N/N=C/c1ccc2ncccc2c1 (stereo partly specified)	5.1	5.2	-7.2	-14.8	0.8	7.8*
CCCc1cc(-c2n[nH]c(=S)n2C(C)c2ccccc2)cs1 (stereo unspecified)	-6.7	-10.9	0.1	82.7*	-3.8	-8.6
COc1ccc(-c2cc(C(=O)Nc3cc(Br)ccc3O)no2)cc1	10.4	-2.2	3.8	32.6	52.4*	0.0
N#C/C(=C(/O)c1ccco1)c1nc2ccccc2[nH]1	-6.6	8.3	78.9*	24.4	-3.9	-5.1
Cc1cc(N2CCN(C(=O)OC(C)(C)C)C[C@H]2C)ccc1Br	-5.5	-0.9	nt	nt	nt	nt
COc1cc(/C=N/NC(=O)c2cncc(Br)c2)ccc1OC(=O)c1ccc2c(c1)OCO2	nt	nt	nt	-115.1	46.3*	0.1
c1ccc(CNc2ccccn2)cc1	-8.1	1.9	3.5	23.5	-2.4	-3.0
O=C(Nc1ccc(F)c(Cl)c1)Nc1nnc([C@@H]2O[C@H](CO)[C@@H](O)[C@H]2O)s1	-7.9	9.0	nt	nt	nt	nt
O=C(NCc1ccccc1)C(c1ccc(C(F)(F)F)cc1)n1c(=O)c(-c2ccco2)nc2ccccc21 (stereo unspecified)	-12.6	-12.2	nt	nt	nt	nt
CSc1nc(N(C)CCO)c2sc3nc(-c4ccco4)c4c(c3c2n1)CCC4	nt	nt	14.2	-76.7	10.8*	1.4
O=C(Cn1cnc2ccccc2c1=O)N1CCc2ccccc2C1	21.8	7.2	25.0	62.9*	-0.9	-4.1
COC(=O)[C@]12C[C@H](CC(=O)NCc3ccccc3)C(=O)N(CCC3=CCCCC3)C1=C[C@H](COCc1ccccc1)O[C@@H]2C	-2.9	9.5	nt	nt	nt	nt
CSc1nc(N2CCN(CCO)CC2)c2sc3nc(-c4ccco4)c4c(c3c2n1)CCC4	nt	nt	nt	22.9	nt	nt
O=S1(=O)CC(N2CCC(c3ccccc3)CC2)CN1Cc1cn(Cc2ccc(C(F)(F)F)cc2)nn1 (stereo unspecified)	-0.2	-7.6	nt	nt	nt	nt
COCCn1c(-c2ccc(Br)cc2)csc1=Nc1cccnc1	-5.8	-2.3	-36.5	-8.8	-1.6	-0.5
C[C@H](CO)N1C[C@H](C)[C@@H](CN(C)C(=O)C2CC2)OCc2cn(nn2)CCCC1=O	3.5	13.1	nt	nt	nt	nt
CC(=O)N1CCN(c2ccc(NC(=O)c3ccc(C(C)(C)C)cc3)cc2)CC1	-0.9	-3.5	109.5*	9.7	2.0	-2.3
CCc1nc2ccc(C(=O)Nc3cccc(OC)c3)cn2c1N(CC)Cc1cccc(Br)c1	3.2	13.7	nt	nt	nt	nt
SMILES	ASAP1 GAP inh	ARFGAP1 inh	Calb FLC	PHOSPHO1 block	IMP-1 inh	VIM-2 inh
O=C(CSc1nnnn1-c1ccccc1)Nc1ccc(N2CCOCC2)cc1	2.8	-5.6	44.6	-57.2	-1.3	-2.1
CN(c1ncc(C(F)(F)F)cc1Cl)N1C(=O)c2cccc([N+](=O)[O-])c2C1=O	9.4	-1.9	4.4	47.1	36.5*	-3.7
O=C(CCSc1ccccc1)Nc1ccc(S(=O)(=O)N2CCOCC2)cc1	9.2	8.4	2.1	13.8	46.6*	-0.5
CCc1cc(-c2n[nH]c(=S)n2-c2ccccc2C)cs1	nt	nt	74.6	85.7*	-6.5	-0.1
CC1(C)Cc2c(c(N3CCCCC3)[nH]c(=S)c2C#N)CS1	3.3	9.6	nt	-0.3	8.2*	-4.5
C=CCc1c(C)nc(SC)nc1Nc1ccc(C(C)=O)cc1	11.0	20.2	26.5	73.8*	-3.7	8.1*
CCOc1ccc2c(c1)C(C)=CC(C)(C)N2S(=O)(=O)c1ccc(C)cc1	-1.6	-7.9	112.5*	14.6	-3.8	-2.1
OCCNCc1cccc(-c2ccccc2)c1O	-15.0	6.3	nt	nt	nt	nt
C=CCn1c(COc2ccc(Cl)cc2)nnc1SCC(=O)Nc1ccc(S(N)(=O)=O)cc1	11.0	6.1	-10.3	3.8	-4.1	-4.8
Cc1nc(-c2ccccc2)nc2[nH]ccc(=O)c12	0.6	7.6	1.3	0.2	-4.8	-4.6
CCOc1ccc(Cl)cc1-c1cc(C(=O)NCc2cc(C(F)(F)F)cc(C(F)(F)F)c2)[nH]n1	-5.1	5.7	nt	nt	nt	nt
Nc1nc2c(s1)C(=O)CC(c1ccccc1)C2 (stereo unspecified)	-14.5	1.5	-17.4	60.1*	-4.4	-0.9
Cc1ccc2ccc3cccnc3c2n1	-6.4	-25.7	18.4	nt	-26.6	9.5*
C[C@H](O)[C@@H]1CN2CCc3c([nH]c4ccccc34)[C@@H]2C[C@@H]1N(C)CC1CCCCC1	10.3	2.0	nt	nt	nt	nt
CCCCOc1ccc(-c2nc(=S)[nH][nH]2)cc1	0.2	6.5	-3.4	80.2*	-8.4	-4.6
Cc1n[nH]c(=S)c2nn(-c3ccccc3F)c(C)c12	-7.1	-10.4	-7.6	64.9*	-0.8	0.3
Cc1ccc([N+](=O)[O-])c(-c2n[nH]c(=S)n2-c2cccc(Cl)c2)c1	-13.4	5.5	16.8	88.2*	-3.4	-4.5
CN(N=Cc1ccc(N(C)C)cc1)C(=O)c1ccccc1N	2.6	4.0	nt	nt	nt	nt
CCCCn1c(Nc2ccccc2)nc2ccccc21	1.2	3.1	2.3	4.6	-4.8	-2.1
COc1ccc(C(C)(C)C)cc1N1C(=O)[C@@H]2CSCCS(=O)(=O)N2C1=O	0.9	-4.8	nt	nt	nt	nt
CC(=O)Cc1nsc(Nc2ccc(Cl)cc2)n1	12.8	2.7	117.5*	-0.7	-3.3	-1.3
CC(=O)Oc1ccccc1Cn1c(C)c(C(=O)NCc2cccc([N+](=O)[O-])c2)sc1=O	-7.6	-9.1	nt	nt	nt	nt
Cc1ccc(/C=N/c2sc3c(c2C(N)=O)CCCC3)o1	-9.2	3.2	14.6	-152.0	-3.1	-1.5
Cc1cc(N2CCN(CC(C)(C)O)C[C@@H]2C)ccc1N1CCN(Cc2ccccc2)[C@H](C)C1	4.2	-7.0	nt	nt	nt	nt
CCn1c(N2CCN(CC(=O)c3c[nH]c4ccccc34)CC2)nc2c1c(=O)[nH]c(=O)n2C	-3.3	8.3	1.3	73.5*	-1.3	-0.2
CNc1nc(NCC2CCCCC2)c2sccc2n1	-0.7	9.0	nt	nt	nt	nt
